In ChEMBL document CHEMBL1157379, “Transcriptional response of Candida parapsilosis following exposure to farnesol” (2007):
Calls of active or inactive are those of the source. No cut-off for these calls is given here.

How the values were obtained:
[1] = system: Candida parapsilosis; assay: Reduction in ERG1 gene expression in Candida parapsilosis CLIB214 by RT-PCR; format: functional, organism-based
Summary of the method: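 Cultures in YPD at 30°C, diluted to A600 0.2; 50 μM farnesol (final) or methanol added at 4 h, RNA harvested 2 h later. RT-PCR: 95°C hot start 1 min 30 s, then 26 cycles (95°C 40 s, 55°C 2 min, 72°C 3 min), final 72°C 5 min; each gene signal normalized to ACT1.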

[2] = system: Candida parapsilosis; assay: Increase in CGD gene ortholog accession number orf19.7270 expression in Candida parapsilosis CLIB214 at 50 uM after 2 hrs by microarray based transcriptional profiling relative to control; format: functional
Summary of the method: (§1)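 Strain CLIB214 grown overnight in YPD at 30°C, diluted to A600 0.2 in fresh YPD at 30°C. After 4 h (A600 0.8), farnesol (40 mM methanol stock) added to 50 μM final, or an equal methanol volume as control; cells harvested 2 h later. RNA was accepted only with a 28S/18S ratio of 1.6–2.2. Cy3/Cy5-dCTP-labelled cDNA was made from 25 μg total RNA. Hybridisation was to duplicate-spotted 68-mer oligo arrays (3,849 genes) at 42°C for about 16 h. Six individual comparisons.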

[3] = system: Candida parapsilosis; assay: Decrease in CGD gene ortholog accession number orf19.6687 expression in Candida parapsilosis CLIB214 at 50 uM after 2 hrs by microarray based transcriptional profiling relative to control; format: functional; summary of the method: as §1
[4] = system: Candida parapsilosis; assay: Increase in CGD gene ortholog accession number orf19.3617 expression in Candida parapsilosis CLIB214 at 50 uM after 2 hrs by microarray based transcriptional profiling relative to control; format: functional; summary of the method: as §1
[5] = system: Candida parapsilosis; assay: Increase in PLB3 gene expression in Candida parapsilosis CLIB214 at 50 uM after 2 hrs by microarray based transcriptional profiling relative to control; format: functional
Summary of the method: (§2)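 Strain grown overnight in YPD at 30°C, diluted to A600 0.2 in YPD at 30°C; farnesol (40 mM methanol stock) added at 4 h (A600 0.8), final 50 μM; methanol-only control. Cells collected 2 h later for RNA. Labelled cDNA from 25 μg total RNA (Cy3/Cy5-dCTP) hybridized to 68-mer oligo arrays at 42°C ~16 h; six individual comparisons analysed statistically.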

[6] = system: Candida parapsilosis; assay: Increase in KRE30 gene expression in Candida parapsilosis CLIB214 at 50 uM after 2 hrs by microarray based transcriptional profiling relative to control; format: functional; summary of the method: as §2
[7] = system: Candida parapsilosis; assay: Decrease in CGD gene ortholog accession number orf19.5022 expression in Candida parapsilosis CLIB214 at 50 uM after 2 hrs by microarray based transcriptional profiling relative to control; format: functional
Summary of the method: (§3)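 Cells in YPD at 30°C treated with 50 μM farnesol at 4 h, with a methanol control. RNA harvested 2 h later and kept only if 28S/18S ratio was 1.6–2.2 with no degradation. 25 μg total RNA oligo-dT primed and labeled with Cy3/Cy5-dCTP. Labeled cDNA hybridized about 16 h at 42°C to duplicate-spotted 68-mer oligo arrays. Six individual comparisons analyzed statistically.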

[8] = system: Candida parapsilosis; assay: Increase in ACC1 gene expression in Candida parapsilosis CLIB214 at 50 uM after 2 hrs by microarray based transcriptional profiling relative to control; format: functional; summary of the method: as §1
[9] = system: Candida parapsilosis; assay: Increase in TEF1 gene expression in Candida parapsilosis CLIB214 at 50 uM after 2 hrs by microarray based transcriptional profiling relative to control; format: functional; summary of the method: as §2
[10] = system: Candida parapsilosis; assay: Increase in GenBank accession number NP_943645.1 expression in Candida parapsilosis CLIB214 at 50 uM after 2 hrs by microarray based transcriptional profiling relative to control; format: functional; summary of the method: as §2
[11] = system: Candida parapsilosis; assay: Decrease in PGA55 gene expression in Candida parapsilosis CLIB214 at 50 uM after 2 hrs by microarray based transcriptional profiling relative to control; format: functional; summary of the method: as §1
[12] = system: Candida parapsilosis; assay: Decrease in CGD gene ortholog accession number orf19.5683 expression in Candida parapsilosis CLIB214 at 50 uM after 2 hrs by microarray based transcriptional profiling relative to control; format: functional; summary of the method: as §3
[13] = system: Candida parapsilosis; assay: Decrease in CGD gene ortholog accession number orf19.672 expression in Candida parapsilosis CLIB214 at 50 uM after 2 hrs by microarray based transcriptional profiling relative to control; format: functional; summary of the method: as §1
[14] = system: Candida parapsilosis; assay: Increase in ENA2 gene expression in Candida parapsilosis CLIB214 at 50 uM after 2 hrs by microarray based transcriptional profiling relative to control; format: functional; summary of the method: as §2
[15] = system: Candida parapsilosis; assay: Antifungal activity against Candida parapsilosis CLIB214 assessed as growth inhibition at 50 uM added after 2 hrs of bacterial growth measured after 2 hrs; format: functional; settings: Lodderomyces parapsilosis, CLIB214, 2 h
Summary of the method: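 Overnight YPD culture at 30°C diluted to A600 0.2 in YPD. Farnesol added to 50 μM final at 2, 4, 6 or 8 h of growth (A600 about 0.8 at 4 h, 2.3 at 6 h, 6 at 8 h). Growth compared with methanol controls by A600 or cell counts.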

[16] = system: Candida albicans; assay: Antifungal activity against Candida albicans assessed as microbila killing effect; format: functional
[17] = system: Candida parapsilosis; assay: Decrease in CTN1 gene expression in Candida parapsilosis CLIB214 at 50 uM after 2 hrs by microarray based transcriptional profiling relative to control; format: functional; summary of the method: as §1
[18] = system: Candida parapsilosis; assay: Increase in PXP2 gene expression in Candida parapsilosis CLIB214 at 50 uM after 2 hrs by microarray based transcriptional profiling relative to control; format: functional; summary of the method: as §2
[19] = system: Candida parapsilosis; assay: Decrease in CGD gene ortholog accession number orf19.7118 expression in Candida parapsilosis CLIB214 at 50 uM after 2 hrs by microarray based transcriptional profiling relative to control; format: functional; summary of the method: as §1
[20] = system: Candida parapsilosis; assay: Increase in CGD gene ortholog accession number orf19.3349 expression in Candida parapsilosis CLIB214 at 50 uM after 2 hrs by microarray based transcriptional profiling relative to control; format: functional; summary of the method: as §1
[21] = system: Candida parapsilosis; assay: Increase in CGD gene ortholog accession number orf19.3501 expression in Candida parapsilosis CLIB214 at 50 uM after 2 hrs by microarray based transcriptional profiling relative to control; format: functional; summary of the method: as §1
[22] = system: Candida parapsilosis; assay: Decrease in CGD gene ortholog accession number orf19.5212 expression in Candida parapsilosis CLIB214 at 50 uM after 2 hrs by microarray based transcriptional profiling relative to control; format: functional; summary of the method: as §3
[23] = system: Candida parapsilosis; assay: Effect on membrane lipid localization in ERG9 gene expression in Candida parapsilosis CLIB214 assessed as uniform staining at 50 uM after 1 hr by filipin staining; format: functional
Summary of the method: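 Cultures grown overnight in YPD at 30°C, diluted to A600 0.2, and given farnesol to 50 μM final (methanol for controls) after 4 h of growth. Cells collected 1 h later, PBS-washed, and stained 10 min at room temperature with 100 μg ml−1 filipin in water. Scored by fluorescence microscopy (excitation 360–370 nm, emission 420–460 nm) as bud-tip versus uniform sterol staining.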

[24] = system: Candida parapsilosis; assay: Increase in CGD gene ortholog accession number orf19.1230 expression in Candida parapsilosis CLIB214 at 50 uM after 2 hrs by microarray based transcriptional profiling relative to control; format: functional; summary of the method: as §1
[25] = system: Candida parapsilosis; assay: Decrease in CGD gene ortholog accession number orf19.719 expression in Candida parapsilosis CLIB214 at 50 uM after 2 hrs by microarray based transcriptional profiling relative to control; format: functional; summary of the method: as §1

CC(C)=CCC/C(C)=C/CC/C(C)=C/CO [FARNESOL]
Activity [1]: Active | fold change (FC) [2]: 1.67 | fold change (FC) [3]: 2.26 | fold change (FC) [4]: 1.55 | fold change (FC) [5]: 1.66 | fold change (FC) [6]: 2.24 | fold change (FC) [7]: 1.85 | fold change (FC) [8]: 1.59 | fold change (FC) [9]: 1.61 | fold change (FC) [10]: 2.05 | fold change (FC) [11]: 1.76 | fold change (FC) [12]: 1.51 | fold change (FC) [13]: 1.77 | fold change (FC) [14]: 1.77 | inhibition at 50 µM [15]: 68.5% | Activity [16]: 80% | fold change (FC) [17]: 1.92 | fold change (FC) [18]: 2.04 | fold change (FC) [19]: 1.56 | fold change (FC) [20]: 1.78 | fold change (FC) [21]: 1.63 | fold change (FC) [22]: 2.33 | Activity [23]: 82% | fold change (FC) [24]: 1.53 | fold change (FC) [25]: 1.65
